From ChEMBL document CHEMBL2157892, “Modifications around the hydroxamic acid chelating group of fosmidomycin, an inhibitor of the metalloenzyme 1-deoxyxylulose 5-phosphate reductoisomerase (DXR)” (Bioorg Med Chem Lett, 2012) come the findings set out here.

Active and inactive are the calls of the source. No cut-off for these calls is given here.

The nature of data set [1]: Inhibition of Escherichia coli recombinant His6-tagged DXR expressed in Escherichia coli XL-1 blue using DXP as substrate after 5 mins by spectrophotometric analysis. The gist of the method:
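Recombinant His-tagged E. coli DXR. DXP-to-MEP conversion followed as NADPH consumption at 340 nm by UV–visible spectrophotometry, assay pH 7.5. Enzyme, NADPH and inhibitor were not pre-incubated; the reaction was started by adding DXP. IC50 derived from the rate data.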

The nature of data set [2]: Inhibition of Escherichia coli recombinant His6-tagged DXR expressed in Escherichia coli XL-1 blue using DXP as substrate incubated for 2 mins prior to substrate addition measured after 5 mins by spectrophotometric analysis. The gist of the method: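 His-tagged E. coli DXR, assayed at pH 7.5. Inhibitor was pre-incubated with enzyme and NADPH for 2 min at 37 °C, then DXP was added to start the reaction. Activity was read as NADPH consumption at 340 nm on a UV–visible spectrophotometer, and IC50 was derived from it.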

Data set [3] has as its system Escherichia coli. As to the kind of experiment: Ratio of IC50 for Escherichia coli recombinant His6-tagged DXR without preincubation to IC50 for Escherichia coli recombinant His6-tagged DXR with preincubation.
Data set [4] relates to Escherichia coli. As to the kind of experiment: Inhibition of Escherichia coli recombinant His6-tagged DXR expressed in Escherichia coli XL-1 blue using DXP as substrate at 1000 uM incubated for 2 mins prior to substrate addition measured after 5 mins by spectrophotometric analysis.
A short description of data set [5]: Drug degradation assessed as carbon disulfide production at pH 7.5. It is filed as physicochemical. Particulars: buffer.
The test system of data set [6] is Escherichia coli. As to the kind of experiment: Inhibition of Escherichia coli recombinant His6-tagged DXR expressed in Escherichia coli XL-1 blue using DXP as substrate at 1000 uM after 5 mins by spectrophotometric analysis.

As usually defined, the IC50 is the concentration at which inhibition is half-maximal.

With `O=P(O)(O)CCc1cccc(O)c1O`, the IC50 in data set [1] was 2000 µM; in data set [2], 1200 µM.
With `CN(O)C(=O)CCCP(=O)(O)O`, the IC50 in data set [1] amounted to 0.5 µM; in data set [2], 0.048 µM. Further, the Ratio IC50 in the data set with Escherichia coli [3] was 10.
Turning to `CON(C)C(=O)CCCP(=O)(O)O`, the figures for the IC50 in data set [1] and in data set [2] were 6900 µM and 3800 µM, respectively.
On the same counts, the results for `NNC(=O)CCCP(=O)(O)O` are 1800 µM and 1000 µM.
For `CN(CCP(=O)([O-])O)C(=S)[S-].[Na+].[Na+]`, the inhibition result in the data set on Escherichia coli [4] and in the data set on Escherichia coli [6] was “inactive” each time. In addition, the Drug degradation entry in data set [5] is “Active”.
As for `CONC(=O)CCCP(=O)(O)O`, the values for the IC50 in data set [1] and in data set [2] were 11500 µM and 930 µM, respectively.
`CN(CCCP(=O)([O-])O)C(=S)[S-].[Na+].[Na+]`: the inhibition entry with Escherichia coli [4] and in the data set with Escherichia coli [6] was “inactive” each time. For the same molecule, the Drug degradation entry in data set [5] was “Active”.
As to `O=CN(O)CCCP(=O)(O)O` [FOSMIDOMYCIN], the IC50 is 0.25 µM in data set [1] and 0.032 µM in data set [2]. For the same molecule, the Ratio IC50 with Escherichia coli [3] came out at 8.
As to `CSC(=S)NCCP(=O)(O)O`, the IC50 worked out at 2800 µM in data set [1] and 2700 µM in data set [2].
In the case of `O=P(O)(O)CCCc1cccc(O)c1O`, the inhibition entry in the data set with Escherichia coli [4] and in the data set on Escherichia coli [6] was “inactive” in each case.
As for `CSC(=S)N(C)CCCP(=O)(O)O`, the inhibition result with Escherichia coli [4] and in the data set with Escherichia coli [6] was “inactive” each time.
